Results taken from ChEMBL document CHEMBL1144676, “Synthesis and structure-activity relationships of a series of benzazepine derivatives as 5-HT2C receptor agonists” (Bioorg Med Chem, 2008).

How the values were obtained:
Rattus norvegicus [1] = experiment: Cardiovascular effect in po dosed rat assessed as increase in mean arterial blood pressure; assay type: functional, organism-based; conditions: Artery
In short: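 Carotid artery catheterised under pentobarbital (60 mg/kg ip). After at least 2 days of recovery, conscious rats stabilised ≥30 min in cages and then dosed orally at 3–30 mg/kg. Mean arterial blood pressure recorded via the catheter. A 5-HT2A antagonist, MDL100907, was also used.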

[2] = molecular target: 5-hydroxytryptamine receptor 2B (Homo sapiens, UniProt P41595); experiment: Displacement of [3H]5-HT from human 5HT2B receptor expressed in HEK293-EBNA cells; assay type: cell-based
Chain of 5-hydroxytryptamine receptor 2B (P41595 whole entry): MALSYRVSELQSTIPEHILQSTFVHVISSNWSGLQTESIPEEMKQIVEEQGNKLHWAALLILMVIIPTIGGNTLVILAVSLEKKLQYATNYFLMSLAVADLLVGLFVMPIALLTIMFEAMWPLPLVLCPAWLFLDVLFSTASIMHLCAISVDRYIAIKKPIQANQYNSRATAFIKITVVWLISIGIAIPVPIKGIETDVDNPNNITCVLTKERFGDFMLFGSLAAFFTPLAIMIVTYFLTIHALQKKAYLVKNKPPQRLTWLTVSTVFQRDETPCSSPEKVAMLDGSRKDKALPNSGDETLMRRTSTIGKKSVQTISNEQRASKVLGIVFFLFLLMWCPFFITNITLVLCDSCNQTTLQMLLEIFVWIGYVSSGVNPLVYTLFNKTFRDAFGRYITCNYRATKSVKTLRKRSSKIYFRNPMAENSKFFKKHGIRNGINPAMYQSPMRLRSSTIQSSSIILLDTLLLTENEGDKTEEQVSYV
In short: (§1)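 Radioligand displacement of [3H]5-HT using membranes from CHO cells (5-HT2C, 5-HT2A) or HEK293-EBNA cells (5-HT2B). Medium: 50 mM Tris-HCl pH 7.4, 4 mM CaCl2, pargyline, 0.1 mg/mL ascorbic acid. Incubated 37 C for 30 min, then vacuum-filtered on PEI-treated GF/B filters and counted by scintillation. Non-specific binding defined with 10 µM 5-HT. Ki obtained by Cheng-Prusoff.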

[3] = molecular target: Serotonin 2 receptors; 5-HT2a & 5-HT2c (Homo sapiens) (UniProt P28223+P28335); experiment: Selectivity for human 5HT2C receptor over human 5HT2A receptor
Chain of Serotonin 2 receptors; 5-HT2a & 5-HT2c (Homo sapiens) (P28223 whole entry, looked up, one chain of several): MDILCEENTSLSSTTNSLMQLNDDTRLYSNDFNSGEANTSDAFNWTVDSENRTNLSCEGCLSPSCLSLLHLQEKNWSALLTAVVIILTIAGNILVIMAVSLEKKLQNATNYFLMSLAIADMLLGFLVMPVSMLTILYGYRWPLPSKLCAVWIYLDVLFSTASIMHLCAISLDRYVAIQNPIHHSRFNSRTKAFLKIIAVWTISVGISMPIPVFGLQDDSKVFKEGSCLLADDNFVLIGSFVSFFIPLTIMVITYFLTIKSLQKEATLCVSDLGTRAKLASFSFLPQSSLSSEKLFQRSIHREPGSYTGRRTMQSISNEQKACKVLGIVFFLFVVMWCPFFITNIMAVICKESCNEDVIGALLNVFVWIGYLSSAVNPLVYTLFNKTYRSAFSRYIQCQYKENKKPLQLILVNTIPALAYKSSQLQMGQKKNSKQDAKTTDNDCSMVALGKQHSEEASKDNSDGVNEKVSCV

Rattus norvegicus [4] = experiment: Effect on penile erection in po dosed rat; assay type: functional; conditions: read-out: MED
In short: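 Rats given compound orally and placed singly in clear cages; penile erections counted over 30 min post-dose, with testing between 13:00 and 19:00. Erection scored as pelvic thrusts, rising onto hind limbs, engorged penis and licking. MED taken as the lowest dose differing from vehicle at p < 0.05.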

Homo sapiens = species: Homo sapiens; experiment: Selectivity for human 5HT2C receptor over human 5HT2B receptor
[5] = molecular target: T1, 5-hydroxytryptamine receptor 2C (Homo sapiens) (UniProt P28335); experiment: Intrinsic activity at human 5HT2C receptor expressed in CHO cells assessed as myo-[3H]inositol turnover relative to 5-hydroxytryptamine; assay type: functional, cell-based
T1 sequence (whole entry): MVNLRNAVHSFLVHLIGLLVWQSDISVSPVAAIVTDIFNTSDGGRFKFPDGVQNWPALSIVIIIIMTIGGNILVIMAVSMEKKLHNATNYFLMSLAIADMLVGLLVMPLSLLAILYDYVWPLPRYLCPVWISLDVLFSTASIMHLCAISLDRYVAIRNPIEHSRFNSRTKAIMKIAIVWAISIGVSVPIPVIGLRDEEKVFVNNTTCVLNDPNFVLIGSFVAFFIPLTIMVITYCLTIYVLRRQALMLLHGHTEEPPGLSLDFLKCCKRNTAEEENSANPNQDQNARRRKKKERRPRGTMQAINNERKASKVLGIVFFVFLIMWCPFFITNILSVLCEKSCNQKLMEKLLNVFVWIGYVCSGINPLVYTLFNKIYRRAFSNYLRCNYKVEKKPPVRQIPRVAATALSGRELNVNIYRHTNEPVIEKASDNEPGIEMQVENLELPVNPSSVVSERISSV
In short: (§2)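 Receptor-expressing CHO cells cultured 1 day, then labelled 24 h with myo-[3H]inositol (3 µCi/mL). Cells washed, held in PBS 20 min, then PBS-LiCl 20 min, then exposed 20 min to compound in PBS-LiCl. Stopped with PCA; [3H]inositol phosphates isolated on AG1-X8 anion-exchange columns and counted. Emax expressed relative to 10 µM 5-HT (100%), derived by non-linear fitting.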

[6] = molecular target: T2, 5-hydroxytryptamine receptor 2C (Homo sapiens, UniProt P28335); experiment: Displacement of [3H]5-HT from human 5HT2C receptor expressed in CHO cells; assay type: cell-based; in short: as §1
T2 sequence (P28335 whole entry): T1 sequence (whole entry)

[7] = molecular target: T3, 5-hydroxytryptamine receptor 2A (Homo sapiens, UniProt P28223); experiment: Intrinsic activity at human 5HT2A receptor expressed in CHO cells assessed as myo-[3H]inositol turnover relative to 5-hydroxytryptamine; assay type: functional, cell-based; in short: as §2
T3 sequence (P28223 whole entry): as the sequence (P28223 whole entry, looked up, one chain of several) above

[8] = molecular target: T3, 5-hydroxytryptamine receptor 2A; experiment: Displacement of [3H]5-HT from human 5HT2A receptor expressed in CHO cells; assay type: cell-based; in short: as §1

CCc1cc2c(ccc3cnn(C[C@H](C)N)c32)o1 was tested, and the Activity (Rattus norvegicus [1]) was “Dose-dependent effect”, the Ki [2] was 2.5 nM and the Ratio Ki [3] was 15. It also gave a minimal effective dose (Rattus norvegicus [4]) of 0.3 mg/kg and a Ratio Ki (Homo sapiens) of 2.8.
For CN1CCc2ccc([N+](=O)[O-])c(Cl)c2CC1, the Emax [5] was 85%, the Ki [6] was 66 nM and the Emax [7] was 7%. It also gave a Ki [2] of 1000 nM, a Ratio Ki [3] of 6 and a Ki [8] of 400 nM. It also gave a Ratio Ki (Homo sapiens) of 5.
COc1ccc2c(c1Cl)CCNCC2 gave an Emax [5] of 88%, a Ki [6] of 20 nM and an Emax [7] of 56%. The Ki [2] was 84 nM, the Ratio Ki [3] was 3 and the Ki [8] was 62 nM. The Ratio Ki (Homo sapiens) was 4.
Clc1ccc2c(c1Cl)CCNCC2 was tested, and the Emax [5] was 87%, the Ki [6] was 8.8 nM and the Emax [7] was 27%. For the same compound, the Ki [2] was 100 nM, the Ratio Ki [3] was 11 and the Ki [8] was 93 nM. It also gave a minimal effective dose (Rattus norvegicus [4]) of 0.3 mg/kg and a Ratio Ki (Homo sapiens) of 11.
c1cc2ccc3c(c2o1)CCNCC3 showed an Emax [5] of 57%, a Ki [6] of 23 nM and an Emax [7] of 40%. It also gave a Ki [2] of 34 nM, a Ratio Ki [3] of 4 and a Ki [8] of 99 nM. The Ratio Ki (Homo sapiens) was 1.
Work on O=[N+]([O-])c1ccc2c(c1Cl)CCNCC2 yielded an Emax [5] of 86%, a Ki [6] of 14 nM and an Emax [7] of 38%. For the same compound, the Ki [2] was 300 nM, the Ratio Ki [3] was 4 and the Ki [8] was 51 nM. For the same compound, the Ratio Ki (Homo sapiens) was 21.
With CNc1ccc2c(c1Cl)CCNCC2 the Emax [5] was 81%, the Ki [6] was 46 nM and the Emax [7] was 90%. It also gave a Ki [2] of 210 nM, a Ratio Ki [3] of 2 and a Ki [8] of 90 nM. It also gave a Ratio Ki (Homo sapiens) of 5.
In the case of Fc1ccc2c(c1Cl)CCNCC2, the Emax [5] is reported as 80%, the Ki [6] is reported as 43 nM and the Emax [7] is reported as 26%. It also gave a Ki [2] of 410 nM, a Ratio Ki [3] of 3 and a Ki [8] of 130 nM. The Ratio Ki (Homo sapiens) was 10.
N#Cc1ccc2c(c1Cl)CCNCC2 gave an Emax [5] of 81%, a Ki [6] of 5.1 nM and an Emax [7] of 23%. It also gave a Ki [2] of 65 nM, a Ratio Ki [3] of 6 and a Ki [8] of 30 nM. For the same compound, the Ratio Ki (Homo sapiens) was 13.
With c1cc2c3c(ccc2o1)CCNCC3 the Emax [5] was 82%, the Ki [6] was 20 nM and the Emax [7] was 47%. For the same compound, the Ki [2] was 90 nM, the Ratio Ki [3] was 2 and the Ki [8] was 46 nM. For the same compound, the Ratio Ki (Homo sapiens) was 5.
Compound Clc1c(Br)ccc2c1CCNCC2 has an Emax [5] of 71%, a Ki [6] of 2.4 nM and an Emax [7] of 32%. It also gave a Ki [2] of 25 nM, a Ratio Ki [3] of 4 and a Ki [8] of 10 nM. For the same compound, the Ratio Ki (Homo sapiens) was 10.
